Screening data: PubChem BioAssay, several laboratories
A selection: hits, their analogues and other compounds. The true share with any hit is near 3.2%.
Pemphigus Ab inh: inhibitors of pemphigus antibody binding to human desmoglein-3; P32926; 310,000 compounds, 0.48% hits; binding (percent of control), % at 10 µM; DSG3-coupled beads, scFv-anti-DSG3-GFP binding, flow cytometry; active compounds read low;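 active = binding more than 3 SD below its plate's average and above zero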;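 note: hits lower antibody fragment binding to DSG3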
MEKK3 PB1 HTS: modulators (inhibitors or enhancers) of MEK5 binding to human MEKK3 PB1 domain. bead-based flow cytometry, Alexa488-MEK5 binding to MEKK3; actives lie on both sides; 0 = blocked by unlabeled MEK5, 100 = vehicle. 290,000 compounds, 1.4% hits. binding response (% of control), % at 10 µM. AID 1529. Q99759;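 active = binding response more than 3 SD above or below the average of its plate-row segment, actives on both sides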;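 note: Alexa488 bead fluorescence after subtracting the streptavidin-only scavenger bead signal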
Apaf1 inhib: inhibitors of human Apaf-1 apoptosome. 330,000 compounds, 0.71% hits. AID 489030. reconstituted apoptosome caspase-3 activity, DEVD-Rh110 fluorescence. inhibition, % at 20 µM; active = inhibition of at least 40% at 20 µM
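Assay system – apoptosome proteins · Medium – Hepes buffer, pH 7.5 · Also added – cytochrome c with DEVD-Rh110 · Timing – 30 min compound preincubation, 50 min activation, room temperature · Detection – Rh110 fluorescence, excitation 480 nm, emission 540 nm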
UBC13 inh: human UBC13 polyubiquitination inhibition | P61088 | UBC13 polyubiquitin chain formation, TR-FRET | inhibition, % at 20 µM | 330,000 compounds, 0.47% hits; in the data active = inhibition above about 45%, passing the limit was not always enough
MEKK2 WT-MEK5: raises or lowers MEK5 binding to wildtype human MEKK2 PB1 domain | AID 1531 | bead flow cytometry, Alexa488-MEK5 binding to MEKK2 WT; actives lie on both sides | binding response (% of control), % at 10 µM | Q9Y2U5 | 290,000 compounds, 1.1% hits; in the data active = binding response below about 67% or above about 130%
MEKK2mut PB1 HTS: signal of MEK5 binding to mutant human MEKK2 PB1 domain; AID 1530; bead flow cytometry, Alexa488-MEK5 binding to MEKK2 mutant; percent response, % at 10 µM; 290,000 compounds, 0.35% hits; in the data active = percent response above about 24%, passing the limit was not always enough
A number is an active result; . = inactive; ? = inconclusive; / = no result shown; ! = not active in a repeat; [ ] = remark or other dose.

SMILES	Pemphigus Ab inh	MEKK3 PB1 HTS	Apaf1 inhib	UBC13 inh	MEKK2 WT-MEK5	MEKK2mut PB1 HTS
NC(=O)C1CCN(C(=O)c2ccc(NS(=O)(=O)c3ccc(Br)s3)cc2)CC1	.	/	.	.	/	/
CC(C)[C@H](NC(=O)c1cc2cc(Cl)ccc2n1C)C(=O)N[C@@H](C(=O)O)c1ccccc1	.	.	.	.	.	.
CCOc1ccc(CSCCNC(=S)Nc2ccccc2)cc1	/	128.0	.	.	.	.
O=C(OCC(=O)N1CCC(c2ccccc2)=N1)c1ccc([N+](=O)[O-])s1	.	/	51.6	.	/	/
O=C(/C=C/c1cccc(Cl)c1)NCCCN1CCOCC1	/	.	.	.	.	.
CCCCOc1ccc(N2C(=O)C(C)CNC2=S)cc1 (stereo not drawn)	.	/	/	/	/	/
Nc1nc(-c2cccnc2)nn1C(=O)c1ccc(Cl)cc1	.	.	/	/	-3.0	.
CC(C)(C)OC(=O)N1CCCN(C(=O)Nc2ccccc2)CC1	87	.	.	.	.	.
CCOc1ccc(N2CC(C(=O)Nc3ccncc3)CC2=O)cc1 (stereo not drawn)	54.0	.	.	.	.	.
COc1ccc(CN(CCN(C)C)Cc2ccccc2)c(OC)c1	78	.	.	.	.	.
c1cn2c(NC3CCCCC3)c(-c3ccc(SC4CCCCC4)cc3)nc2cn1	.	/	.	.	/	/
O=C(c1ccc(N2C(=O)C3C4CC(C(Br)C4Br)C3C2=O)cc1)N1CCCCC1 (stereo not drawn)	/	.	.	.	.	.
Cc1ccccc1N(C(=O)Cc1cccs1)C(C(=O)NCC1CCCO1)c1cccnc1 (stereo not drawn)	.	.	.	.	.	.
Cc1ccc(N=Nc2c(N)n(-c3ccccc3)[nH]c2=O)cc1	-0.7	.	.	.	.	.
C/C(=N\NC(=O)c1ccc(-n2cnnn2)cc1)c1ccc(C)cc1	.	/	.	.	/	/
Cc1c(C)n(C)c2ccc(C(=O)NCCCN3CCN(c4ccc(F)cc4)CC3)cc12	?	.	.	.	134	.
COc1ccc(NC(=O)CSc2nnc(-c3cnccn3)n2C)cc1OC	.	.	.	.	.	.
COc1ccc(NC(=O)CSCC(=O)Nc2ccccc2C(=O)N2CCCCC2)cc1	.	/	.	.	/	/
CC1CCN(C(=O)CN2C(=O)NC(c3ccccc3)(c3ccccc3)C2=O)CC1	.	/	.	.	/	/
CCOC(=O)N/N=C/c1cn(Cc2ccc(F)cc2)c2ccccc12	.	.	.	.	.	.
CN(C)C1CCCCC=CC(=O)NC1 (stereo not drawn)	.	/	/	/	/	/
O=C(c1ccc(S(=O)(=O)N2CCCCCC2)cc1)N1CCC(CN2C(=O)c3cccc4cccc(c34)C2=O)CC1	.	.	.	46	.	.
O=C1c2ccccc2C(=O)c2c1cccc2-n1nnc2ccccc21	.	.	.	.	.	.
C[C@H]1CN([C@@H](C)CO)C(=O)c2cc(Br)cnc2O[C@H]1CN(C)C(=O)c1ccc2c(c1)OCO2	.	/	/	/	/	/
O=C(Nc1ccccc1N1CCCC1)C1CCN(C(=O)c2ccc(F)cc2)CC1	.	/	.	.	/	/
SMILES	Pemphigus Ab inh	MEKK3 PB1 HTS	Apaf1 inhib	UBC13 inh	MEKK2 WT-MEK5	MEKK2mut PB1 HTS
O=C(O)C1CC=CCC1C(=O)Nc1ccc2c(c1)CCC2 (stereo not drawn)	.	.	.	.	.	.
O=C(COc1ccccc1[N+](=O)[O-])N(Cc1cccc(Br)c1)C1CCS(=O)(=O)C1 (stereo not drawn)	.	.	.	.	.	.
CSCCC(NC(=O)c1cccc(C)c1)C(=O)NNC(=O)c1cccs1 (stereo not drawn)	.	/	.	.	/	/
C=C(C)c1nc(Oc2ccccc2)nc(Oc2ccccc2)n1	.	/	/	/	/	/
COc1ccc(CNC(=O)c2cc3cccc(O)c3oc2=N)cc1	.	.	.	.	.	.
N=C1C(c2nc3ccccc3s2)=C(O)CN1NC(=O)c1ccco1	76	.	.	.	.	.
O=C(Cn1c(=O)c2cccn2c2ccc(F)cc21)NCCCN1CCN(c2ccccc2F)CC1	.	.	.	.	156	27
CC(C)(C)OC(=O)N1CCC(NC(=O)c2nc[nH]c2C(=O)NC2CCN(C(=O)OC(C)(C)C)CC2)CC1	.	/	.	.	/	/
CC(C)(C)NC(=O)Cc1ccc(S(=O)(=O)N2CCCC2)s1	75	.	.	.	.	.
CCN1CCCC1CNC(=O)c1ccc2c(c1)NC(=O)/C(=C\c1ccc(C)cc1)S2 (stereo not drawn)	/	.	.	.	194	43
CC(C)Oc1ccc(C2CC(=O)N(c3ccc(N(C)C)cc3)C2=O)cc1 (stereo not drawn)	77.3	.	.	.	.	.
CCC(=O)OCCNc1cc(Sc2nc3ccccc3s2)c2nonc2c1[N+](=O)[O-]	.	.	46	.	.	.
CCOc1ccc(CCNC(=O)COC(=O)CSc2ccccc2C)cc1OCC	.	.	.	.	.	.
O=C(NCCCCCCNC(=O)OCc1ccccc1)OCc1ccccc1	6.8	/	/	/	/	/
COC(=O)c1c(C(=O)OC)c2cccc3cc(-c4ccccc4)c4ccc1c4n32	.	.	65	.	.	.
Cc1ccccc1-n1c(CSC(=N)N)nc2ccccc2c1=O	/	.	.	.	.	.
CC(=O)OCC(=O)[C@@]12OC3(CCCC3)O[C@@H]1C[C@H]1[C@@H]3CCC4=CC(=O)C=C[C@]4(C)[C@@]3(F)[C@@H](O)C[C@@]12C	.	.	.	.	-3.0	.
O=C(Nc1ccccc1C(=O)O)c1ccc(NC(=O)C2CC2)cc1	/	.	.	.	1.0[inhibitor]	.
CN(C(=O)COC(=O)c1ccc(-c2ccc(O)cc2)cc1)C1CCS(=O)(=O)C1 (stereo not drawn)	70	.	.	.	.	.
Cc1cnc(C(=O)Nc2cccc3ncccc23)cn1	.	.	.	.	.	.
CCCn1c(C)nc2c(c1=O)c1nc3ccccc3nc1n2-c1ccccc1	87.6	/	/	/	/	/
Cc1cccc(-n2c(SCC(=O)NCC3CCCO3)nc3ccccc3c2=O)c1C (stereo not drawn)	.	/	.	.	/	/
O=C(CCS(=O)(=O)c1ccccc1)Nc1nc(-c2cccs2)cs1	69.1	.	.	.	.	.
COc1ccc(OCC(=O)N2CCN(S(=O)(=O)c3ccc4c(c3)OCCO4)CC2)cc1	.	/	/	/	/	/
O=C(Cn1nnc(-c2ccccc2NC(=O)c2ccco2)n1)Nc1ccccc1	6.9	.	.	.	.	.
COc1ccc2[nH]cc(CCNC(=O)Cc3ccc(Br)cc3)c2c1	.	.	.	.	.	.
CCN1C(=O)[C@H]2[C@@H](c3ccc(C)cc3)N[C@]3(CCCN(Cc4ccccc4)C3=O)[C@H]2C1=O	.	/	/	/	/	/
Cc1ccc(NC(=O)CCC(=O)OCC(=O)c2ccc(Oc3ccc([N+](=O)[O-])cc3)cc2)cc1C	/	/	.	.	/	/
O=[N+]([O-])c1ccc2[nH]c(O)c(N=NC3CCS(=O)(=O)C3)c2c1 (stereo not drawn)	84.9	.	.	.	.	.
O=C1CC(CC(=O)N/N=C/c2ccccc2[N+](=O)[O-])=NN1	.	.	45.9	.	.	.
